A selection: hits, their analogues and other compounds. The true share with any hit is near 12%.
L major viab – Leishmania major promastigote growth inhibition. Leishmania major promastigotes, resazurin fluorescence viability. inhibition, % at 10 µM. 200,000 compounds, 9% hits; in the data active means inhibition above about 50%;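 further: promastigotes grown with compound for 44 hours at 28 °C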
ABCG2 block – inhibitors of human ABCG2 transporter, ABCB1 counter-screen | IgMXP3 cells, JC-1 efflux, flow cytometry | inhibition, % at 6.6 µM | 190,000 compounds, 0.1% hits | AID 1325;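 active means inhibition above 80%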
Target sequence (Q9UNQ0 whole entry, looked up): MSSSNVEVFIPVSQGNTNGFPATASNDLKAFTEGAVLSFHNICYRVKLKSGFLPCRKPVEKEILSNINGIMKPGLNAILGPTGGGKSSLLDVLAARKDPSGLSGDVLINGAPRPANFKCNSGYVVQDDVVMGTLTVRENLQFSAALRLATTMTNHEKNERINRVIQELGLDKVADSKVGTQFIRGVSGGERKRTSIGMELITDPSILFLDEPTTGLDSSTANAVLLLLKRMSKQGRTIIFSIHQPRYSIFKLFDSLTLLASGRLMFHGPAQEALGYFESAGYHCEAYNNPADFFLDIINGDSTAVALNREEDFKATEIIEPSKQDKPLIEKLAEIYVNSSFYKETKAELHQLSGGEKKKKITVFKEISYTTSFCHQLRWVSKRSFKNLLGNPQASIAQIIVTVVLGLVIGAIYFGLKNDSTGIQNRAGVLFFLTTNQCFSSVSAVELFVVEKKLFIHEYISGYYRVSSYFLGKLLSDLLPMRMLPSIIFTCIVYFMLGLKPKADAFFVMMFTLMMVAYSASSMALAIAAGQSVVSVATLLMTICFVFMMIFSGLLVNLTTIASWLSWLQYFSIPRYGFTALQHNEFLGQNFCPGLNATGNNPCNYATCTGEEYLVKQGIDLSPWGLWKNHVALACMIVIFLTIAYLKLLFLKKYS
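material = IgMXP3 (ABCG2) plus far-red-tagged CCRF-Adr (ABCB1) cells | amount = 3 million cells/mL, equal mix of both lines | also added = JC-1 transporter substrate | dosing = one concentration, 6.6 µM final | schedule = 10 min at 25 °C | measured by = flow cytometric JC-1 green MFI at 530 nm | read-out basis = percent efflux inhibition, scaled nicardipine 100% to DMSO 0%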
WT yeast gro inh – growth inhibition of WT yeast, mitochondrial fusion screen | AID 1362 | inhibition, % at 10 µM | 190,000 compounds, 2.1% hits | mitochondrial fusion phenotypic screen, WT strain; in the data active means inhibition above about 58%; tested in S. cerevisiae
ABCB1 block – inhibitors of human ABCB1 transporter, ABCG2 counter-screen; P08183; CCRF-Adr cells, JC-1 efflux, flow cytometry; inhibition, % at 6.6 µM; 190,000 compounds, 0.067% hits; in the data active means inhibition above about 40%;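 further: higher value means more JC-1 retained so stronger ABCB1 efflux block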
RAM inhibit – blocks the yeast RAM network; S. cerevisiae dse1pr::URA3 reporter, 5-FOA growth OD615, 2 d; analog-sensitive cbk1-as2 kinase mutant strain; inhibition, % at 50 µM; 190,000 compounds, 1.8% hits; AID 868;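 active means inhibition above a set limit, 3 SD over mean compound inhibition, cut at about 8.4% in these data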;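 further: inhibition rescues growth on 5-FOA so higher OD means more RAM inhibition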
Hits are given with their value; – = inactive; · = no result given.

SMILES | L major viab | ABCG2 block | WT yeast gro inh | ABCB1 block | RAM inhibit
COC(=O)c1ccc(-c2noc(CN3C[C@H]4CC[C@H]3C4)n2)cc1 | 98 | – | – | – | –
CCCn1nc(C(=O)NC2CCCc3ccccc32)c2ccccc2c1=O (stereo not given) | – | – | – | – | –
CC1C/C(=N\NC(=O)c2cccnc2)CC(C)(C)C1 (stereo not given) | – | – | – | – | –
Cc1ccc(S(=O)(=O)N(CC(=O)N2CCC(C)CC2)c2ccccc2)cc1 | – | – | – | – | –
CN(c1ccccc1)S(=O)(=O)c1ccc(C(=O)Nc2nnc(C3CC3)o2)cc1 | 98 | – | – | – | –
COc1cccc(-c2nc(CS(=O)(=O)CC(=O)NCCCN3CCc4ccccc4C3)c(C)o2)c1 | – | – | – | – | –
CS(=O)(=O)N1CCN(c2ccccc2[N+](=O)[O-])CC1 | – | – | – | – | –
Cc1ccc(-c2n[nH]c(=O)c3ccccc23)cc1S(=O)(=O)NCCO | – | – | – | – | –
CN(C)/C=C/c1onc(-c2c(Cl)cccc2Cl)c1C#N | – | – | – | – | –
O=[N+]([O-])c1cc(/C=N/Nc2nc3ccccc3[nH]2)c(O)cc1O | 99 | – | – | – | –
C/C(=N\Nc1nc2ccccc2[nH]1)c1ccc(C)o1 | 65.0 | – | – | – | –
CCOC(=O)C1(Cc2ccccc2)CCN(Cc2cccc(OC)c2O)CC1 | 68 | – | – | – | –
O=C(Cc1cccc2ccccc12)N/N=C1\CCCc2ccccc21 | 63.6 | – | · | – | –
O=C(NCc1cccnc1)C(=O)NCC(c1ccco1)N1CCN(c2ccccc2)CC1 (stereo not given) | 52.4 | – | – | – | –
CCOC(=O)Cc1csc(NC(=O)NC2(C(F)(F)F)Oc3cc(Cl)c(Cl)cc3O2)n1 | – | – | – | – | –
COc1ccc(N=C2SC(CC(=O)Nc3ccccc3)C(=O)N2CCc2ccccn2)cc1 (stereo not given) | 60.4 | – | – | – | –
Cc1cccc(C(C)(C)C)c1OCCn1ccnc1 | 99 | – | – | – | –
Oc1cc2c(cc1CN1CCN(c3cccc(C(F)(F)F)c3)CC1)CCC2 | – | – | – | – | –
CC(=O)Nc1cc(C(F)(F)F)ccc1N1CCOCC1 | – | – | – | – | –
Clc1ccc(CN2CCC(c3nc4ccc(Cl)cc4[nH]3)CC2)cc1 | 99 | – | – | – | –
CNCC(O)Cn1c2c(c3ccccc31)CCCC2 (stereo not given) | – | – | – | – | –
CCc1cc(C(=O)COc2ccccc2F)c(O)cc1O | – | – | – | – | –
COc1ccc(C(C(=O)NC2CCCC2)N(C(=O)c2ccoc2C)c2ccc(C)c(C)c2)cc1 (stereo not given) | 75 | – | – | – | –
O=C(CCCn1c(=S)[nH]c2cc3c(cc2c1=O)OCO3)N1CCN(c2ccc(Cl)cc2)CC1 | 56 | – | – | – | –
CN(C)c1ccc(C=NCC2COc3ccccc3O2)cc1 (stereo not given) | – | – | – | – | –
SMILES | L major viab | ABCG2 block | WT yeast gro inh | ABCB1 block | RAM inhibit
COc1ccc(NC(=S)N(CCc2c(C)[nH]c3ccc(C)cc23)Cc2ccco2)cc1 | – | – | 69 | – | –
O=C(Cn1cnc2cc(Cl)ccc2c1=O)Nc1ccc2c(c1)OCO2 | – | – | – | – | –
NC(=O)CN(c1ccccc1)C1SC(=O)N(Cc2ccccc2)C1=O (stereo not given) | – | – | – | – | –
Cc1cccc(OCCNC(=O)c2cccc(Oc3ccc(C(F)(F)F)cc3[N+](=O)[O-])c2)c1 | – | – | – | – | 9.0
COCCn1cnc2c1c(=O)n(CC(=O)Nc1cc(C)on1)c(=O)n2Cc1ccccc1 | – | – | – | – | –
COc1ccccc1N1CCN(C(CNS(=O)(=O)c2ccccc2)c2cccnc2)CC1 (stereo not given) | 93 | – | – | – | –
O=C(OC(C(=O)Nc1ccc([N+](=O)[O-])cc1Br)c1ccccc1)c1ccccc1 (stereo not given) | 100 | – | – | – | –
Cc1ccc(C(=O)Nc2nnc(-c3ccncc3)o2)cc1 | 53 | – | – | – | –
CC(C)CC(=O)Nc1ccc(F)c(Cl)c1 | 60 | – | – | – | –
CCOCCCn1c(=N)c(C(=O)NCc2ccc3c(c2)OCO3)cc2c(=O)n3ccccc3nc21 | – | – | – | – | –
Cc1cccc(NC(=S)N/N=C/c2ccc3c(c2)OCO3)c1 | – | – | 60 | – | –
COc1ccc(OCCSc2nnc(CCNC(=O)c3ccc(Cl)c(Cl)c3)n2C)cc1 | – | – | – | – | –
CCN1CCN(c2nc(-c3ccccc3)nc3ccccc23)CC1 | – | – | – | – | –
COc1cc(C(NC(C)=O)NC(C)=O)ccc1OCc1ccccc1 | – | – | – | – | –
O=C(/C=C\Nc1ccc(Cl)cn1)c1ccc(Br)cc1 | – | – | – | – | –
CC(/C=C1\SC(=S)N(NC(=O)c2ccc(O)cc2)C1=O)=C\c1ccccc1 | – | – | 90 | – | –
CCOC(=O)c1ccc(NC(=O)CN(Cc2ccc(Cl)cc2)S(C)(=O)=O)cc1 | 99.5 | – | – | – | –
Cc1cc(NC(=O)c2ccccc2)sc1C | – | – | – | – | –
COc1ccc(N(CC(=O)Nc2ccc(S(=O)(=O)N3CCOCC3)cc2)S(=O)(=O)c2ccc(F)cc2)cc1 | – | – | – | – | –
NNC(=O)CSc1nc(-c2ccccc2)nc2c1CCCC2 | – | – | – | – | –
CC1CCCC(NC(=O)CNC(=S)N(Cc2ccccc2)Cc2cccs2)C1C (stereo not given) | – | – | 65.0 | – | –
CC(C)(C)N(Cc1ccccc1)C(=O)CCc1ccccc1 | – | – | – | – | –
CC1CCc2nc3ccccc3c(C(=O)OCC(=O)N3CCc4ccccc43)c2C1 (stereo not given) | – | – | – | – | –
CNC(=O)NC(=O)C(C)OC(=O)CCCSc1nc2ccccc2s1 (stereo not given) | 65.1 | – | – | – | –
Cc1ccc(S(=O)OCC(=O)Nc2cc(Cl)ccc2N2CCOCC2)cc1 (stereo not given) | 98.8 | – | – | – | –
SMILES | L major viab | ABCG2 block | WT yeast gro inh | ABCB1 block | RAM inhibit
COc1ccc(N2CCN(C(=O)CCCN3C(=O)c4cccc5cccc(c45)C3=O)CC2)cc1 | 98.4 | – | · | – | –
N=C1C(c2nc3ccccc3c(=O)[nH]2)=C(O)CN1CCO | – | – | – | – | –
O=c1cc(-c2cccc([N+](=O)[O-])c2)[nH][nH]1 | 58 | – | – | – | –
CC1Cc2ccccc2N1C(=S)NC(=O)C1(C)CC1(Cl)Cl (stereo not given) | – | – | – | – | –
CCSc1nc2sc3c(c2c(=O)[nH]1)CCCC3 | – | – | – | – | –
COC(=O)CN(c1ccc2c(c1)OCCO2)S(=O)(=O)c1ccccc1 | – | – | 72.6 | – | –
CCCN1Cc2cccc(C(=O)N3CCN(c4cc(Cl)ccc4C)CC3)c2C1=O | 97 | – | – | – | –
Cc1ccc(NC(=O)c2cncc(Br)c2)cc1S(=O)(=O)N(C)C | – | – | – | – | –
CN(C)c1ccc(CNC23CC4CC(CC(C4)C2)C3)cc1 | 86.5 | · | · | · | ·
